pIC50: −log10 of the molar value. Bounds are passed on as bounds.

This assay concerns the target Gamma-secretase. Kind of assay: Modulation of gamma secretase in human H4 cells expressing human wild type APP assessed as inhibition of amyloid beta 42 production after 22 hrs by electrochemiluminescence assay. The class given is cell-based. In short, it runs like this: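 H4 cells overexpressing human APPwt, 10,000/well, were exposed to compound 22 h at 37°C, 5% CO2. Supernatant was diluted with medium on an MSD anti-Aβ42 plate and detected with S-tag 6E10 (1:50, 1 h). Read-out was electrochemiluminescence.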

On to `CCn1ncc2c1CCC(Nc1nc3c(-c4cccc(Cl)c4)cccn3n1)C2` (centres undefined), for which the pIC50 was 7.40. Then `CCn1ncc2c1CCC(Nc1nc3c(-c4ccccc4)cccn3n1)C2` (centres undefined), with 7.15. Then `CCn1ncc2c1CCC(Nc1nc3c(-c4cncc(OC)c4)cccn3n1)C2` (centres undefined), with 6.70; and `CCc1nn(C)c2c1CCC(Nc1nc3c(-c4ccc(F)cc4C)cccn3n1)C2` (centres undefined), with 5.50.

In the case of `Cc1cc(F)ccc1-c1cccn2nc(NC3CCc4c(cnn4C(C)C)C3)nc12` (centres undefined), the pIC50 is 6.37. The figure for `CCn1ncc2c1CCC(Nc1nc3c(-c4ccccc4Cl)cccn3n1)C2` (centres undefined) is 7.22; for `CCn1ncc2c1CCC(Nc1nc3c(-c4ccc(N(C)C)nc4)cccn3n1)C2` (centres undefined) it is 7.30; for `Cc1cc(F)ccc1-c1cccn2nc(Nc3ccc4c(cnn4C)c3)nc12` it is 5.92.

As to `CCn1ncc2c1CC[C@H](Nc1nc3c(-c4ccc(F)c(Cl)c4)cccn3n1)C2`, the pIC50 is 6.71. Then `CCn1ncc2c1CCC(Nc1nc3c(-c4ccc(F)cc4)cccn3n1)C2` (centres undefined), with 6.74. The figure for `CCCCCn1ncc2c1CCC(Nc1nc3c(-c4ccc(F)cc4C)cccn3n1)C2` (centres undefined) is less than 4.52; for `CCn1ncc2c1CCC(Nc1nc3c(-c4cccnc4OC)cccn3n1)C2` (centres undefined) it is 6.30; for `CCn1ncc2c1CCC(Nc1nc3c(-c4cccnc4)cccn3n1)C2` (centres undefined) it is 6.46.

Turning to `CCc1nnc2n1CCC(Nc1nc3c(-c4ccc(F)cc4C)cccn3n1)C2` (centres undefined), the pIC50 is 5.86. Then `CCCn1ncc2c1CCC(Nc1nc3c(-c4ccc(F)cc4C)cccn3n1)C2` (centres undefined), with 7.22.

For `CCn1ncc2c1CCC(Nc1nc3c(-c4ccc(F)cc4C)cccn3n1)C2` (centres undefined), the negative-log IC50 (pIC50) was 7.15. Then `CCn1ncc2c1CCC(Nc1nc3c(-c4cncc(Cl)c4)cccn3n1)C2` (centres undefined), with 7.40.

As for `CCn1ncc2c1CCC(Nc1nc3c(-c4ccc(F)c(Cl)c4)cccn3n1)C2` (centres undefined), the pIC50 is 7.70. Then `CCn1ncc2c1CCC(Nc1nc3c(-c4ccc(Cl)cc4)cccn3n1)C2` (centres undefined), with 7.22.

By pIC50 is commonly meant −log10 of the IC50, conventionally taken in molar units.
